Results taken from ChEMBL document CHEMBL1765010, “Reversible competitive α-ketoheterocycle inhibitors of fatty acid amide hydrolase containing additional conformational constraints in the acyl side chain: orally active, long-acting analgesics” (J Med Chem, 2011).
Active and inactive are the calls of the source. The rule behind the calls is not given here.

Key:
[1] = molecular target: T1, Fatty-acid amide hydrolase 1 (Homo sapiens) (UniProt O00519); experiment: Competitive inhibition of full-length human FAAH expressed in COS-7 cells by Lineweaver-Burk analysis; assay type: cell-based
T1 sequence (whole entry): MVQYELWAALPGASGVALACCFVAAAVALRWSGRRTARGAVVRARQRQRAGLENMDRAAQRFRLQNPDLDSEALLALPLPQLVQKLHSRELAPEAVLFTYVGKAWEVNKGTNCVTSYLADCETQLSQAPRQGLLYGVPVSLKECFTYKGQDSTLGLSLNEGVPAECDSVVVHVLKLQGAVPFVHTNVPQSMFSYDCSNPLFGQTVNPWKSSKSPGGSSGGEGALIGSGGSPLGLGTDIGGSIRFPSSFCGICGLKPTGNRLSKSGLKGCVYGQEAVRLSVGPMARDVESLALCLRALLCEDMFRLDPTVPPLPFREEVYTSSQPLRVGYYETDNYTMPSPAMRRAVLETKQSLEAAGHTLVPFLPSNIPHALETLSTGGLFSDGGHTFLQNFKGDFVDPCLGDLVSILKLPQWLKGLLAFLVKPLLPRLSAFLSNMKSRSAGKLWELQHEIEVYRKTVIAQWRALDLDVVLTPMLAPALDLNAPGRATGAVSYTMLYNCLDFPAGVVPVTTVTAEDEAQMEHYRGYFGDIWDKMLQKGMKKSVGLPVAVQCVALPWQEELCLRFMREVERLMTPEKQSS
Summary of the method: (§1)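 Solubilized membrane lysate of COS-7 cells transiently transfected with full-length human FAAH cDNA. Aliquots quenched in 0.1 N HCl at three times; oleamide/oleic acid extracted into EtOAc and separated by TLC. Initial rates (≤10–20% conversion) analysed by Lineweaver–Burk plot.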

[2] = molecular target: T1, Fatty-acid amide hydrolase 1 (Homo sapiens); experiment: Reversible inhibition of full-length human FAAH expressed in COS-7 cells by Lineweaver-Burk analysis; assay type: cell-based; summary of the method: as §1
Mus musculus [3] = experiment: Inhibition of FAAH in C57Bl/6J mouse brain assessed as increase of anandamide level at 30 mg/kg, ip after 1 hr relative to control; assay type: functional; conditions: route intraperitoneal
Summary of the method: (§2)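 Male C57Bl/6J mice (<6 months, 20–28 g) dosed i.p. at 30 mg/kg in 18:1:1 saline:ethanol:emulphor emulsion; brains taken 1 h later. One mouse in the initial screen, 3 per group in the follow-up. Brain homogenized in CHCl3:MeOH:Tris pH 8.0 with deuterated lipid standards; organic extract quantified by reverse-phase C18 LC-ESI-MS/MS against vehicle controls.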

Mus musculus [4] = experiment: Inhibition of FAAH in C57Bl/6J mouse brain assessed as increase of N-palmitoyl ethanolamine level at 30 mg/kg, ip after 1 hr relative to control; assay type: functional; conditions: route intraperitoneal; summary of the method: as §2
Mus musculus [5] = experiment: Inhibition of FAAH in C57Bl/6J mouse brain assessed as increase of 2-arachidonoylglycerol level at 30 mg/kg, ip after 1 hr relative to control; assay type: functional; conditions: route intraperitoneal; summary of the method: as §2
Mus musculus [6] = experiment: Inhibition of FAAH in C57Bl/6J mouse brain assessed as increase of arachidonic acid level at 30 mg/kg, ip after 1 hr relative to control; assay type: functional; conditions: route intraperitoneal; summary of the method: as §2
Mus musculus [7] = experiment: Inhibition of FAAH in C57Bl/6J mouse liver assessed as increase of anandamide level at 30 mg/kg, ip after 1 hr relative to control; assay type: functional; conditions: route intraperitoneal
Mus musculus [8] = experiment: Inhibition of FAAH in C57Bl/6J mouse liver assessed as increase of N-palmitoyl ethanolamine level at 30 mg/kg, ip after 1 hr relative to control; assay type: functional; conditions: route intraperitoneal
Mus musculus [9] = experiment: Inhibition of FAAH in C57Bl/6J mouse brain assessed as increase of anandamide level at 50 mg/kg, po after 1 hr relative to control; assay type: functional
Summary of the method: (§3)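 Male C57Bl/6J mice (<6 months, 20–28 g) given compound orally as a PEG300 solution at 10, 25 or 50 mg/kg, with 3 mice per group in the 50 mg/kg p.o. comparison; brains collected 1 h post-dose. Lipids extracted in CHCl3:MeOH:Tris pH 8.0 with deuterated internal standards, then measured by C18 LC-ESI-MS/MS relative to vehicle-treated mice.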

Mus musculus [10] = experiment: Inhibition of FAAH in C57Bl/6J mouse brain assessed as increase of 2-arachidonoylglycerol level at 50 mg/kg, po after 1 hr relative to control; assay type: functional; summary of the method: as §3
Mus musculus [11] = experiment: Inhibition of FAAH in po dosed C57Bl/6J mouse brain assessed as increase of N-palmitoyl ethanolamine level after 1 hr relative to control; assay type: functional, organism-based; conditions: in the assay text read “anandamide” for “N-palmitoyl ethanolamine”
Summary of the method: (§4)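 Male C57Bl/6J mice (<6 months, 20–28 g) given a single oral dose as a PEG300 solution. Brains were homogenized in CHCl3:MeOH:Tris pH 8.0 containing deuterated internal standards. The organic extract was analysed by reverse-phase C18 LC–ESI triple-quadrupole MS for anandamide, PEA, OEA and 2-AG. Dose series (10, 25, 50 mg/kg) was sampled at 1 h; the 50 mg/kg time course ran to 9 h. Three mice per group in the i.p./p.o. comparison.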

Mus musculus [12] = experiment: Inhibition of FAAH in po dosed C57Bl/6J mouse brain assessed as increase of 2-arachidonoylglycerol level after 1 hr relative to control; assay type: functional, organism-based; summary of the method: as §4
Mus musculus [13] = experiment: Inhibition of FAAH in C57Bl/6J mouse brain assessed as increase of anandamide level at 50 mg/kg, po; assay type: functional, organism-based; design: dose 50 mg/kg; conditions: TDE = time-dependent effect; summary of the method: as §4
Mus musculus [14] = experiment: Inhibition of FAAH in C57Bl/6J mouse brain assessed as increase of 2-arachidonoylglycerol level at 50 mg/kg, po; assay type: functional, organism-based; design: dose 50 mg/kg; conditions: TDE = time-dependent effect; summary of the method: as §4
Mus musculus [15] = experiment: Inhibition of FAAH in C57Bl/6J mouse brain assessed as increase of N-palmitoyl ethanolamine level at 10 to 50 mg/kg, po after 1 hr relative to control; assay type: functional; conditions: dose mg/kg 10-50; summary of the method: as §3
Mus musculus [16] = experiment: Inhibition of FAAH in C57Bl/6J mouse brain assessed as increase of anandamide level at 10 to 50 mg/kg, po after 1.5 to 3 hrs; assay type: functional, organism-based
Mus musculus [17] = experiment: Inhibition of FAAH in C57Bl/6J mouse brain assessed as increase of anandamide level at 10 to 50 mg/kg, po after up to 9 hrs; assay type: functional, organism-based; summary of the method: as §4
Mus musculus [18] = experiment: Inhibition of FAAH in C57Bl/6J mouse brain assessed as increase of anandamide level at 10 mg/kg, po; assay type: functional; design: scale not given: the % may be the effect or the level left; summary of the method: as §3
Mus musculus [19] = experiment: Analgesic activity in C57BL/6 mouse chronic constriction injury model assessed as reversal of acetone-induced cold allodynia at 50 mg/kg, po measured up to 9 hrs; assay type: functional, organism-based; design: dose 50 mg/kg
Summary of the method: (§5)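 Male C57BL/6 mice with sciatic nerve chronic constriction injury (two silk ligatures, isoflurane anesthesia), tested from 10 days post-surgery after 2 days of apparatus habituation. Single oral dose in PEG300 or vehicle. Blinded observer tested ipsilateral and contralateral paws at 1, 3, 6 and 9 h: von Frey up-down method (0.16–6.0 g filaments, 5 stimuli each) and acetone-induced cold response. n = 9–10; mean ± SEM.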

Mus musculus [20] = experiment: Analgesic activity in C57BL/6 mouse chronic constriction injury model assessed as reversal of paws ipsilateral to CCI surgery at 50 mg/kg, po measured up to 9 hrs; assay type: functional, organism-based; design: dose 50 mg/kg; summary of the method: as §5
Mus musculus [21] = experiment: Toxicity in C57BL/6 mouse assessed as catalepsy at 50 mg/kg, po; assay type: organism-based; design: dose 50 mg/kg, route oral; conditions: in vivo

O=C(c1ncc(-c2ccccn2)o1)[C@H]1CCc2cc(Oc3ccccc3)ccc2C1
inhibition [1]: Active | inhibition [2]: Active | fold change (FC) (Mus musculus [3]): 5.1 | fold change (FC) (Mus musculus [4]): 7.2 | fold change (FC) (Mus musculus [5]): 0.9 | fold change (FC) (Mus musculus [6]): 0.8 | fold change (FC) (Mus musculus [7]): 6 | fold change (FC) (Mus musculus [8]): 3.6 | fold change (FC) (Mus musculus [9]): 13 | fold change (FC) (Mus musculus [10]): 1.4 | Activity (Mus musculus [11]): Dose-dependent effect | Activity (Mus musculus [12]): Dose-dependent effect | Activity (Mus musculus [13]): tde | Activity (Mus musculus [14]): tde | fold change (FC) (Mus musculus [15]): 5.5 | Activity (Mus musculus [16]): Active | Activity (Mus musculus [17]): Active | Activity (Mus musculus [18]): >90% | Activity (Mus musculus [19]): Active | Activity (Mus musculus [20]): Active | Activity (Mus musculus [21]): Non-toxic
